Data on 1 molecule can be found in article PMC6957261 (Biochimica et biophysica acta. Biomembranes, 2018).

SMILES strings stand for the structures.

What all share (assay): Membrane translocation by confocal microscopy in living LNCaP cells
Type in all cases: cell-based

Assay [1] deals with GFP-tagged wild type PKCθ (Homo sapiens, UniProt Q04759). The method, boiled down:
(§1)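 Full-length PKCθ constructs in pEGFP-N1 transfected into LNCaP cells 48 h after plating (RPMI 1640, 10% FBS, 37 °C). After 24 h, PMA is added in phenol red-free DMEM/1% FBS. Live confocal imaging at 488 nm every 30 s. Membrane/cytoplasm mean GFP ratio from 4 μm² regions is normalized to time 0 and read at 5 and 10 min. Three independent experiments, unpaired two-tailed t test.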

Assay [2] addresses GFP-tagged PKCθ C1b-C1b chimera (Homo sapiens, UniProt Q04759, A164V/A195M/A196N/A207N/D203T/E161R/E178T/F166N/F167Y/F179L/H177G/I197V/I202Q/I206A/K185R/K199H/K200R/K208L/N184A/N194G/P168K/Q169S/Q189K/Q192A/R191D/S174E/T163K/T165Y/V175H/V180L/Y188L). The following applies: response after 100 nM PMA, compared to wild type. In short, it runs like this: as §1
Assay [3] addresses GFP-tagged PKCθ ΔC1a (Homo sapiens, UniProt Q04759, DEL160-209). The method, boiled down: as §1
In assay [4] the target is GFP-tagged PKCθ/K240P (Homo sapiens, UniProt Q04759, K240P). The conditions noted are these: 1 μM PMA. The method, boiled down:
as §1

Assay [5] has as its target GFP-tagged PKCθ C1a-C1a chimera (Homo sapiens, UniProt Q04759, A256N/A264Q/A278I/D263R/E246S/G249H/G266N/H247V/H271K/K235T/K240P/K261Q/L251F/L252V/L260Y/L280K/M267A/N238F/N268A/N279A/Q274I/R233E/R257K/R272K/S241Q/T250E/T275D/V236A/V269I/Y237T/Y239F). The method, boiled down: as §1
The target of assay [6] is GFP-tagged PKCθ/P168K (Homo sapiens, UniProt Q04759, P168K). The conditions noted are these: PMA, compared to wild type, not statistically significant. The method, boiled down:
as §1

The target of assay [7] is GFP-tagged PKCθ ΔC1b (Homo sapiens, UniProt Q04759, DEL232-281). The conditions noted are these: 100 nM, 1 μM and 10 μM PMA.

As to `CCCCCCCCCCCCCC(=O)O[C@@H]1[C@@H](C)[C@@]2(O)[C@@H](C=C(CO)C[C@]3(O)C(=O)C(C)=C[C@@H]23)[C@@H]2C(C)(C)[C@]12OC(C)=O` [PMA, phorbol 12-myristate 13-acetate], the “translocation to the plasma membrane (membrane/cytoplasm ratio)” value in assay [1] (100 nM PMA) is given as “little response”; in assay [1] (1 and 10 μM PMA, 5 and 10 min) it was “translocated in a dose dependent manner”; in assay [2], “stronger translocation”; in assay [3] (PMA, compared to wild type), “enhanced membrane interaction compared to the wild type”; in assay [4], “modestly decreased translocation”; in assay [5] (1 μM PMA), “no translocation”. The results for the “translocation to the plasma membrane (membrane/cytoplasm ratio)” value in assay [5] (10 μM PMA), in assay [6] and in assay [7] were “very small but statistically significant increase in the translocation”, “increased translocation” and “complete loss of plasma membrane translocation”, respectively. Also, in assay [3] (100 nM PMA, deletion of C1a versus full length PKCθ), the “enhancement of translocation to the plasma membrane” value worked out at 5 fold.
